Laboratory results published in paper PMC12278411 (Acta Pharmaceutica Sinica. B, 2025).

Columns and labels:
[1] = biological target: RIPK2 (h) (Homo sapiens, UniProt O43353); assay: RIPK2 kinase assay; assay type: biochemical
[2] = biological target: T1, RIPK1 (Homo sapiens, UniProt Q13546); assay: RIPK1 kinase assay; assay type: biochemical
T1 sequence (Q13546 1-671): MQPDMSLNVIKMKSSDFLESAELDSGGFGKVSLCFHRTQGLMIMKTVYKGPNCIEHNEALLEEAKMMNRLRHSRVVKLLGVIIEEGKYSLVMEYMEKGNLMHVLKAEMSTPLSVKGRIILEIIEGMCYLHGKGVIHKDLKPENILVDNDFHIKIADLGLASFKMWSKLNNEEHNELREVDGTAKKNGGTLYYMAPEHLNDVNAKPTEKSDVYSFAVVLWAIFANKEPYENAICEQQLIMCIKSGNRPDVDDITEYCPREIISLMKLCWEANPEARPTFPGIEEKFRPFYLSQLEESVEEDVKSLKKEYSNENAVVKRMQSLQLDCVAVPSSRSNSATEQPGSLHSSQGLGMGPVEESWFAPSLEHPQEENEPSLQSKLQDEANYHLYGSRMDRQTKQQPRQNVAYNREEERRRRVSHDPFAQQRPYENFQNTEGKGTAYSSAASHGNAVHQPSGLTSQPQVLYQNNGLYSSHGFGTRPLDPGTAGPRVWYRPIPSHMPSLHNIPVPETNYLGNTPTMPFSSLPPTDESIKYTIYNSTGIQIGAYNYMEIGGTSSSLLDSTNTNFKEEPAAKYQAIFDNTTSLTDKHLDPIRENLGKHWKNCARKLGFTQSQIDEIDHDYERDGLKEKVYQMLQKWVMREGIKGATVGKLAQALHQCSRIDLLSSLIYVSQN

[3] = Plasma exposure test, oral 10 mg/kg; assay type: in vivo; details: 10 mg/kg p.o., BALB/c mice
Outline: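 Test compound in saline with 2.5% DMSO, given orally at 10 mg/kg to BALB/c mice (20–22 g), n = 3. Blood drawn at 0.5, 2 and 6 h after dosing, centrifuged to obtain plasma. Proteins precipitated with acetonitrile containing SAHA internal standard, centrifuged again; supernatant concentrations quantified by LC–MS/MS.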

[4] = Pharmacokinetic study in mice, i.v. and p.o.; assay type: in vivo; details: BALB/c, mouse, plasma, 10 mg/kg
[5] = tested on: APAP-induced ALI (650 mg/kg APAP); assay: Survival period in APAP-induced acute liver injury; assay type: in vivo, C57BL/6 mice; details: APAP 650 mg/kg, 96 h observation
Outline: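 Male C57BL/6 mice (24–25 g), fasted 16 h with free water, randomised 10 per group. APAP 650 mg/kg i.p., immediately followed by oral test compound (5, 10 or 20 mg/kg; reference groups NAC 30 mg/kg or a RIPK2 inhibitor 10 mg/kg). A second dose was given 12 h after induction. Saline controls included. Survival followed over 96 h.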

[6] = Metabolic stability assay in human liver microsome; assay type: in vitro ADME

Sequence of RIPK2 (h) (O43353 whole entry): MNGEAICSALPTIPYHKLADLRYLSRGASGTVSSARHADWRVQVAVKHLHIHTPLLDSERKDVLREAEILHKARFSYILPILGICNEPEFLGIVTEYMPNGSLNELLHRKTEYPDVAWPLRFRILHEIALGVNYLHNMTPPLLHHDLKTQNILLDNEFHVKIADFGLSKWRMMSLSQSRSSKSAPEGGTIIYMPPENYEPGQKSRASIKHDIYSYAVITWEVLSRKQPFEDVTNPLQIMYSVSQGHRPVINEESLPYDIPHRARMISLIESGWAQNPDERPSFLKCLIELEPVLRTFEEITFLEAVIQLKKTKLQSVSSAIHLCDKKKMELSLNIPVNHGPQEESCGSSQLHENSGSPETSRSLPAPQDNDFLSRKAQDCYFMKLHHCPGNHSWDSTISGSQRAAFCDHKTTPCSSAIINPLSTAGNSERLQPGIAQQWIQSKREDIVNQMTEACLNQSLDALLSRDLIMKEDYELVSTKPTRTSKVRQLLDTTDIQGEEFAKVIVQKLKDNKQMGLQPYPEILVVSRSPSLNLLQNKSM

## CC(C)(C)S(=O)(=O)c1cc2c(Nc3ccc4scnc4c3)ncnc2cc1OCCOP(=O)(O)O [GSK2983559, 2-((4-(benzo[d]thiazol-5-ylamino)-6-(tert-butylsulfonyl)quinazolin-7-yl)oxy)ethyl dihydrogen phosphate]
[1]
  IC50: 7 nM
[2]
  IC50: > 30000 nM
[3]; 0.5 h
  Plasma concentration 0.5 h: 1154 ± 125 ng/mL
[3]; 2 h
  Plasma concentration 2 h: 145 ± 42 ng/mL
[3]; 6 h
  Plasma concentration 6 h: 21 ± 11 ng/mL
[4]; iv
  AUC(0-t): 3780 ± 255 ng·h/mL
  Cmax: 5680 ± 521 ng/mL
  Vd: 9.46 ± 4.13 L/kg
  clearance: 44.3 mL/min/kg
  half-life: 2.42 ± 0.86 h
[4]; po
  AUC(0-t): 3120 ± 1060 ng·h/mL
  Cmax: 2620 ± 413 ng/mL
  bioavailability: 82.7%
  half-life: 2.74 ± 0.25 h
[5]
  survival of mice: significantly prolong the survival

## CC(=O)N[C@@H](CS)C(=O)O [NAC, N-acetylcysteine]
[5]
  survival of mice: only deferred the time of mortality

## Fc1cc2scnc2cc1Nc1ncnc2sc(C3=CCNCC3)cc12 [RP1, N-(6-fluorobenzo[d]thiazol-5-yl)-6-(1,2,3,6-tetrahydropyridin-4-yl)thieno[2,3-d]pyrimidin-4-amine]
[1]
  IC50: 9 nM
[2]; active RIPK1 activity relative to control, 1 μmol/L
  RIPK1 Percentage%@1 μmol/L: 99 ± 2%
[6]; human liver microsomes, 1 μmol/L
  CL: <12 mL/min/g·protein
[6]; human, pooled liver microsomes
  half-life at 1 μmol/L: > 2 h
